Laboratory results reported in ChEMBL document CHEMBL4842397, “Macrocyclization as a Source of Desired Polypharmacology. Discovery of Triple PI3K/mTOR/PIM Inhibitors” (ACS Med Chem Lett, 2021).
One block for each compound: values may come before it.

Experiments:
[1] = target: Phosphatidylinositol 4,5-bisphosphate 3-kinase catalytic subunit alpha isoform (Homo sapiens, UniProt P42336); experiment: Inhibition of PI3Kalpha (unknown origin) by ADP-Glo assay
[2] = target: Serine/threonine-protein kinase mTOR (Homo sapiens, UniProt P42345); experiment: Inhibition of mTOR (unknown origin) by LanthaScreen assay
[3] = target: Serine/threonine-protein kinase pim-1 (Homo sapiens, UniProt P11309); experiment: Inhibition of human PIM1 using ARKRRRHPSGPPTA as substrate measured after 1.5 hrs by ADP hunter plus assay
Chain of Serine/threonine-protein kinase pim-1 (P11309 whole entry): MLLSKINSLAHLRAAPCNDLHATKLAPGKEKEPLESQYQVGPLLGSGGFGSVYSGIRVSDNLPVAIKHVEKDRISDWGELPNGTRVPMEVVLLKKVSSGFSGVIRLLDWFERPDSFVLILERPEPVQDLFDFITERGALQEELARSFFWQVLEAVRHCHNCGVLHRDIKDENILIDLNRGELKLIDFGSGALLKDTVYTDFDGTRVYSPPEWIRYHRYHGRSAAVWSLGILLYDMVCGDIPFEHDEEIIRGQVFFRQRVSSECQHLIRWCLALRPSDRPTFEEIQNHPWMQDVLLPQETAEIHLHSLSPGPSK

[4] = target: PI3-kinase p110-alpha/p85-alpha (Homo sapiens, UniProt P42336); experiment: Inhibition of human PI3K p110alpha/p85alpha by HTRF assay; format: protein-complex assay
Chain of PI3-kinase p110-alpha/p85-alpha (P27986 whole entry, canonical isoform): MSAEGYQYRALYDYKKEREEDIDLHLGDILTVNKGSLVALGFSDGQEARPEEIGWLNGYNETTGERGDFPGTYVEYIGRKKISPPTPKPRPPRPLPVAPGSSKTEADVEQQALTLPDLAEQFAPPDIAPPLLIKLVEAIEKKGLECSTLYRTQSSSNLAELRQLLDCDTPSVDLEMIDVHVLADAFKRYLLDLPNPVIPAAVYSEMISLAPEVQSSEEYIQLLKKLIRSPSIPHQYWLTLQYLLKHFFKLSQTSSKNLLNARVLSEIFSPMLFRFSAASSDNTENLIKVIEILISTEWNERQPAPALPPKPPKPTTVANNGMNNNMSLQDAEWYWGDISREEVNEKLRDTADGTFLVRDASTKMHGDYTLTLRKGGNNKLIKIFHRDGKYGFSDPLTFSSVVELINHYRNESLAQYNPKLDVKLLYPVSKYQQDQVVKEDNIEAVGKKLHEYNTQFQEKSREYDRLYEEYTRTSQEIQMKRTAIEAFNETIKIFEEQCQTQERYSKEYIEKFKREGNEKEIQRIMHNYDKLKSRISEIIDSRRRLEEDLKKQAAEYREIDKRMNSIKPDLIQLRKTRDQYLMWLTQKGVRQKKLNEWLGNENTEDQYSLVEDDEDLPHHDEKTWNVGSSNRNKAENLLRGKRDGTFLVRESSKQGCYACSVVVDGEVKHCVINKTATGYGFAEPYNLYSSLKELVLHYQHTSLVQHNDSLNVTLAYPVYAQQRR
Chain of PI3-kinase p110-alpha/p85-alpha (P42336 whole entry, canonical isoform): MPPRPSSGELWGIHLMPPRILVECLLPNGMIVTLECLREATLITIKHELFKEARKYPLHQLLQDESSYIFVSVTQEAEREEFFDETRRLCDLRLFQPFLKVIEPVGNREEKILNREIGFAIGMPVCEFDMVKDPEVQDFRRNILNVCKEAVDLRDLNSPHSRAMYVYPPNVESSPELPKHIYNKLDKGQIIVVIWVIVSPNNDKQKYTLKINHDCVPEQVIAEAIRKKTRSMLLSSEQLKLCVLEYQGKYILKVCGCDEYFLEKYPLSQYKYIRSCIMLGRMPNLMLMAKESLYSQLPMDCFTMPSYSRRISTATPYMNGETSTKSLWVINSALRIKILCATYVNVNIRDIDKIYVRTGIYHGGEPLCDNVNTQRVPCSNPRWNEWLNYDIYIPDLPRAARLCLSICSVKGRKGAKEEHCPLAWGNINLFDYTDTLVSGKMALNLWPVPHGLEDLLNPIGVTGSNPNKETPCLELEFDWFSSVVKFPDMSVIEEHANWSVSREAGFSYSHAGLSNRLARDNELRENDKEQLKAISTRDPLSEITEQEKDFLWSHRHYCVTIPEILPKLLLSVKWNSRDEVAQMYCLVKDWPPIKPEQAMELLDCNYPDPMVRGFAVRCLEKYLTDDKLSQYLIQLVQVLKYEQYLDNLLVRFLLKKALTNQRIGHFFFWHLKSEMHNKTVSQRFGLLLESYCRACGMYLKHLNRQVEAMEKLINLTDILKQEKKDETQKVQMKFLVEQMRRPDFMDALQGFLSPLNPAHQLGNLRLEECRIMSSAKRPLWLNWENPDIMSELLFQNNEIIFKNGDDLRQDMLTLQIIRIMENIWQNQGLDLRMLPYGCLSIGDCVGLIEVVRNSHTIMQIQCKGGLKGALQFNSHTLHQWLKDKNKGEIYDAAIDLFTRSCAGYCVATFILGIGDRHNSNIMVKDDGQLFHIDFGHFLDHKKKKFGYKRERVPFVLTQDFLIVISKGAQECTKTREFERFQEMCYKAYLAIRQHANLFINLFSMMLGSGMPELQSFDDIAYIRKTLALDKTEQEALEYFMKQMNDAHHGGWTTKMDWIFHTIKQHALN
In short: (§1)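 Ki from an HTRF assay on each PI3K isoform, reported in nM as the average of two independent experiments.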

PI3K p110 beta/p85 alpha = PI3K p110 beta/p85 alpha (Homo sapiens, UniProt P42338); experiment: Inhibition of human PI3K p110beta/p85alpha by HTRF assay; format: protein-complex assay; in short: as §1
[5] = target: PI3-kinase p110-delta/p85-alpha (Homo sapiens, UniProt O00329); experiment: Inhibition of human PI3K p110delta/p85alpha by HTRF assay; format: protein-complex assay; in short: as §1
[6] = target: Phosphatidylinositol 4,5-bisphosphate 3-kinase catalytic subunit gamma isoform (Homo sapiens, UniProt P48736); experiment: Inhibition of human PI3Kgamma by HTRF assay; in short: as §1
Chain of Phosphatidylinositol 4,5-bisphosphate 3-kinase catalytic subunit gamma isoform (P48736 whole entry, canonical isoform): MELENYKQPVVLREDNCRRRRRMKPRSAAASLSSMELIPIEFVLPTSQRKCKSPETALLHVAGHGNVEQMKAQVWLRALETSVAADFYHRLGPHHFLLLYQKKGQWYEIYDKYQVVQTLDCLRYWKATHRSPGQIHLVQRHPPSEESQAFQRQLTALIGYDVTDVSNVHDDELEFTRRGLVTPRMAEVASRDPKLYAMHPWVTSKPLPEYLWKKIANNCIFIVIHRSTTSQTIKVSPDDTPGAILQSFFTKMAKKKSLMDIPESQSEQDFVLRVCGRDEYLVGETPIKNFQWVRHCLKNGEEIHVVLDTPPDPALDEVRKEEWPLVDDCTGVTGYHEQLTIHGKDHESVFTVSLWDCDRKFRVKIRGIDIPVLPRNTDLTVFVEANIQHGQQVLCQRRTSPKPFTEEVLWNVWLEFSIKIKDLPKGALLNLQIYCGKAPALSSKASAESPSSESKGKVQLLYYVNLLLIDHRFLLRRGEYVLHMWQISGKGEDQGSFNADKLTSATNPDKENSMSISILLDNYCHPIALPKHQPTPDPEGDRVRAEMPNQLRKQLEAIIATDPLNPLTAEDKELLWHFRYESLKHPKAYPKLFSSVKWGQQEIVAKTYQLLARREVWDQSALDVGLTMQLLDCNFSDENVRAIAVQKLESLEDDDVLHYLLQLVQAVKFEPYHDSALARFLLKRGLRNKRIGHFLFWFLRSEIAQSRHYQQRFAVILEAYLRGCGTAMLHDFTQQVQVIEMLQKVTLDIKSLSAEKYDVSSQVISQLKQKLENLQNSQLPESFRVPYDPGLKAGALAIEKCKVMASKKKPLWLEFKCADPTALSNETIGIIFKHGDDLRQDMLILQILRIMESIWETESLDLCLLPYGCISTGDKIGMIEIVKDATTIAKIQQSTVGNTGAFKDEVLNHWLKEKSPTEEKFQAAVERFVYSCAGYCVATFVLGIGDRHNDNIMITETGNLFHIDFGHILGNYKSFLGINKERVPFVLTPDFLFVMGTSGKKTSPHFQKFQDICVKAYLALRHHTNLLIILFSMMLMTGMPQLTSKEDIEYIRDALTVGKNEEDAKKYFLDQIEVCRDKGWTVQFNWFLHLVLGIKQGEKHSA

[7] = target: Serine/threonine-protein kinase pim-2 (Homo sapiens, UniProt Q9P1W9); experiment: Inhibition of PIM2 (unknown origin) using ARKRRRHPSGPPTA as peptide substrate by ADP Hunter Plus assay
Chain of Serine/threonine-protein kinase pim-2 (Q9P1W9 whole entry): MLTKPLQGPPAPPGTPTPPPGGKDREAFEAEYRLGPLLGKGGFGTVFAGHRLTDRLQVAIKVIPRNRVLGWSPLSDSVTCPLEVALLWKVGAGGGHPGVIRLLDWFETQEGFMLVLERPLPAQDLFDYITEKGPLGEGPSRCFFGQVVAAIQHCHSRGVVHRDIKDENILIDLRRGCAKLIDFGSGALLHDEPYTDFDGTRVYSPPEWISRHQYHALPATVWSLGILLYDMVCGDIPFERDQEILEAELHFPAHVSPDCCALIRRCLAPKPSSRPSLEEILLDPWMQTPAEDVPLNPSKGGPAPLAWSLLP

[8] = target: Serine/threonine-protein kinase pim-3 (Homo sapiens, UniProt Q86V86); experiment: Inhibition of PIM3 (unknown origin) using ARKRRRHPSGPPTA as peptide substrate by ADP Hunter Plus assay
[9] = AUClast in BALB/c mouse at 1 mg/kg, iv; format: ADME, organism-based; set-up: route intravenous, time 0 - last, dose 1 mg/kg; settings: in vivo
In short: (§2)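 Preliminary single-dose pharmacokinetics in BALB-C mice, given I.V. or P.O. Units: AUC h.ng/mL, T1/2 h, Cl L/h/kg, Vd L/kg, Cmax ng/mL, Tmax h. Bioavailability is the absorbed fraction at the doses tested.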

[10] = AUClast in BALB/c mouse at 10 mg/kg, po; format: ADME, organism-based; set-up: time 0 - last, route oral, dose 10 mg/kg; settings: in vivo; in short: as §2
[11] = Half life in BALB/c mouse at 1 mg/kg, iv; format: ADME, organism-based; settings: in vivo; in short: as §2
[12] = Half life in BALB/c mouse at 10 mg/kg, po; format: ADME, organism-based; settings: in vivo; in short: as §2
[13] = Volume of distribution at steady state in BALB/c mouse at 1 mg/kg, iv; format: ADME, organism-based; settings: in vivo; in short: as §2
[14] = Tmax in BALB/c mouse at 10 mg/kg, po; format: ADME, organism-based; settings: in vivo; in short: as §2
[15] = Oral bioavailability in BALB/c mouse at 10 mg/kg; format: ADME, organism-based; settings: in vivo; in short: as §2
[16] = Clearance in BALB/c mouse at 1 mg/kg, iv; format: ADME, organism-based; settings: in vivo; in short: as §2
[17] = target: Serine/threonine-protein kinase PIM (Homo sapiens, UniProt P11309+Q9P1W9+Q86V86); experiment: Inhibition of PIM in human MV4-11 cells assessed as BAD phosphorylation at Ser112 measured after over night incubation by lotting based cellular assay; format: cell-based
[18] = Microsomal stability in human liver microsomes incubated for 30 mins by LC-MS/MS analysis; format: ADME, Microsome; settings: read-out: Stabilty
[19] = Microsomal stability in mouse liver microsomes incubated for 30 mins by LC-MS/MS analysis; format: ADME, Microsome; settings: read-out: Stabilty
[20] = Microsomal stability in rat liver microsomes incubated for 30 mins by LC-MS/MS analysis; format: ADME, Microsome; settings: read-out: Stabilty
Cytochrome P450 2C9 = Cytochrome P450 2C9 (Homo sapiens, UniProt P11712); experiment: Inhibition of CYP2C9 (unknown origin); format: ADME
[21] = target: Voltage-gated inwardly rectifying potassium channel KCNH2 (Homo sapiens, UniProt Q12809); experiment: Inhibition of human ERG at < 30 uM
Chain of Voltage-gated inwardly rectifying potassium channel KCNH2 (Q12809 whole entry): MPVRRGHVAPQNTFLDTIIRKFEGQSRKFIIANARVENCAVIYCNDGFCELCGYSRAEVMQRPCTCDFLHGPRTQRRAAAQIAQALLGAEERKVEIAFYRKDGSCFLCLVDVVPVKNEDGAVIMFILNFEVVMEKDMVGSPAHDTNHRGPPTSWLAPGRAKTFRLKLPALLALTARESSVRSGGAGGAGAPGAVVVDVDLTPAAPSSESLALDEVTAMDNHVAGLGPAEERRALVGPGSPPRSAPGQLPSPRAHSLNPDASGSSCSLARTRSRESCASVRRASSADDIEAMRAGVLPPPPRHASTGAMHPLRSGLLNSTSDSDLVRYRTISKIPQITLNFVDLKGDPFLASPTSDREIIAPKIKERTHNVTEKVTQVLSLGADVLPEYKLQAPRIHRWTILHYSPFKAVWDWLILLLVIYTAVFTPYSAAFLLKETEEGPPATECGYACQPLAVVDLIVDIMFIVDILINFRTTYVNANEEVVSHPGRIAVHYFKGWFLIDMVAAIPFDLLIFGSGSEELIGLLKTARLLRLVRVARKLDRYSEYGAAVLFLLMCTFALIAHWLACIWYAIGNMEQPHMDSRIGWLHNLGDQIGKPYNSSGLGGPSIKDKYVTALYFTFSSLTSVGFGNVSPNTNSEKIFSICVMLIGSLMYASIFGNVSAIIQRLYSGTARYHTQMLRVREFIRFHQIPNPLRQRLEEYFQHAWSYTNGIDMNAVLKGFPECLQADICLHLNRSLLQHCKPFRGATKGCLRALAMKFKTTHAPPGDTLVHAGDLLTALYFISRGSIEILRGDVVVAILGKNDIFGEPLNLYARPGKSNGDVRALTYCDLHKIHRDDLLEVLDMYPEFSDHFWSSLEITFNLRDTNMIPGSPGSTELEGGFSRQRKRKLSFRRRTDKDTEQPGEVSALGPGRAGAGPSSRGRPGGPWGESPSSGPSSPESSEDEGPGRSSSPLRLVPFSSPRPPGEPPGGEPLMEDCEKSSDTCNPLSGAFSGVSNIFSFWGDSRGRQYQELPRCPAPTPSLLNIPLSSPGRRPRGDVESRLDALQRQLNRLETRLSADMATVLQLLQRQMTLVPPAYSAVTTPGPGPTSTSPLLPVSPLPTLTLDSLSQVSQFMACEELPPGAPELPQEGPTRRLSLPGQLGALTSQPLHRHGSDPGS

PI3K/mTOR (Homo sapiens) = experiment: Inhibition of PI3K/mTOR in human MV4-11 cells assessed as Akt phosphorylation at Ser473 measured after over night incubation by lotting based cellular assay
[22] = AUClast in BALB/c mouse at 0.7 mg/kg, iv; format: ADME, organism-based; set-up: route intravenous, time 0 - last, dose 0.7 mg/kg; settings: in vivo; in short: as §2
[23] = AUClast in BALB/c mouse at 5 mg/kg, po; format: ADME, organism-based; set-up: route oral, time 0 - last, dose 5 mg/kg; settings: in vivo; in short: as §2
[24] = Half life in BALB/c mouse at 0.7 mg/kg, iv; format: ADME, organism-based; settings: in vivo; in short: as §2
[25] = Half life in BALB/c mouse at 5 mg/kg, po; format: ADME, organism-based; settings: in vivo; in short: as §2
[26] = Volume of distribution at steady state in BALB/c mouse at 0.7 mg/kg, iv; format: ADME, organism-based; settings: in vivo, read-out: Vdss; in short: as §2
[27] = Cmax in BALB/c mouse at 5 mg/kg, po; format: ADME, organism-based; set-up: route oral, dose 5 mg/kg; settings: in vivo; in short: as §2
[28] = Tmax in BALB/c mouse at 5 mg/kg, po; format: ADME, organism-based; settings: in vivo; in short: as §2
[29] = Oral bioavailability in BALB/c mouse at 5 mg/kg; format: ADME, organism-based; settings: in vivo; in short: as §2
[30] = Clearance in BALB/c mouse at 0.7 mg/kg, iv; format: ADME, organism-based; settings: in vivo; in short: as §2

Chain of Phosphatidylinositol 4,5-bisphosphate 3-kinase catalytic subunit alpha isoform (P42336 whole entry, canonical isoform): as the sequence (P42336 whole entry, canonical isoform) above

SMILES: COc1ncc2cc1NS(=O)(=O)c1cccc(c1)C(=O)NCCn1cc(cn1)-c1ncnc3c1SC2=C3
IC50 [1]: 58.3 nM
IC50 [2]: > 10000 nM
IC50 [3]: 254 nM

SMILES: COc1ncc2cc1NS(=O)(=O)c1cccc(c1)C(=O)NCc1cncc(c1)-c1ncnc3c1SC2=C3C
IC50 [1]: 19 nM
IC50 [2]: 175 nM
IC50 [3]: 42.9 nM

SMILES: COc1ncc2cc1NS(=O)(=O)c1cccc(c1)C(=O)NCc1cc(ccn1)-c1ncnc3c1SC2=C3
IC50 [1]: 50.2 nM
IC50 [2]: > 10000 nM
IC50 [3]: 649 nM

SMILES: COc1ncc2cc1NS(=O)(=O)c1cccc(c1)C(=O)NCc1cccc(c1)-c1ncnc3c1SC2=C3
IC50 [1]: 16.8 nM
IC50 [2]: > 10000 nM
IC50 [3]: 279 nM

SMILES: COc1ncc2cc1NS(=O)(=O)c1cccc(c1)C(=O)NCC1=CC=C(O1)c1ncnc3c1SC2=C3
IC50 [1]: 381 nM
IC50 [2]: > 10000 nM
IC50 [3]: 247 nM

SMILES: COc1ncc(-c2sc3c(-c4cccs4)ncnc3c2C)cc1NS(=O)(=O)c1ccccc1
IC50 [1]: 36.2 nM
IC50 [2]: > 1000 nM
IC50 [3]: > 10000 nM

SMILES: COc1ncc2cc1NS(=O)(=O)c1cccc(c1)C(=O)NCC1=CC=C(S1)c1ncnc3c1SC2=C3
IC50 [1]: 17 nM
IC50 [2]: 5700 nM
IC50 [3]: 12.9 nM

SMILES: COc1ncc2cc1NS(=O)(=O)c1cccc(c1)C(=O)NCc1csc(c1)-c1ncnc3c1SC2=C3
IC50 [1]: 28.9 nM
IC50 [2]: > 10000 nM
IC50 [3]: 13.1 nM

SMILES: COc1ncc2cc1NS(=O)(=O)c1cccc(c1)C(=O)NCc1cncc(c1)-c1ncnc3c1SC2=C3
IC50 [1]: 74.6 nM
IC50 [2]: > 10000 nM
IC50 [3]: 45.8 nM

SMILES: COc1ncc2cc1NS(=O)(=O)c1cccc(c1)C(=O)NCc1nc(cs1)-c1ncnc3c1SC2=C3
IC50 [1]: 123 nM
IC50 [2]: > 10000 nM
IC50 [3]: > 10000 nM

These reach a lower IC50 [1]. Values come first.

IC50 [1]: 6.72 nM
IC50 [2]: 604 nM
IC50 [3]: > 10000 nM
SMILES: CNC(=O)c1cccc(S(=O)(=O)Nc2cc(-c3sc4c(-c5cccs5)ncnc4c3C)cnc2OC)c1

IC50 [1]: 13.7 nM
IC50 [2]: > 10000 nM
IC50 [3]: 154 nM
SMILES: COc1ncc2cc1NS(=O)(=O)c1cccc(c1)C(=O)NCc1cc(cs1)-c1ncnc3c1SC2=C3

IC50 [1]: 3.15 nM
IC50 [2]: > 10000 nM
IC50 [3]: 44 nM
SMILES: COc1ncc2cc1NS(=O)(=O)c1cccc(c1)C(=O)NC[C@H]1CCN(C1)c1ncnc3c1SC2=C3C

IC50 [1]: 3.08 nM
IC50 [2]: > 10000 nM
IC50 [3]: 122 nM
SMILES: COc1ncc2cc1NS(=O)(=O)c1cccc(c1)C(=O)NC[C@@H]1CCN(C1)c1ncnc3c1SC2=C3C

IC50 [1]: 6.34 nM
IC50 [2]: 2100 nM
IC50 [3]: 14.6 nM
SMILES: COc1ncc2cc1NS(=O)(=O)c1ccc(F)c(c1)C(=O)NCC1=CC=C(S1)c1ncnc3c1SC2=C3

IC50 [1]: 0.66 nM
IC50 [2]: 2030 nM
IC50 [3]: 39.1 nM
SMILES: COc1ncc2cc1NS(=O)(=O)c1cccc(c1)C(=O)NC[C@@H]1CN(CCO1)c1ncnc3c1SC2=C3C

IC50 [1]: 6.28 nM
IC50 [2]: > 10000 nM
IC50 [3]: 11.1 nM
SMILES: COc1ncc2cc1NS(=O)(=O)c1ccc(Cl)c(c1)C(=O)NCC1=CC=C(S1)c1ncnc3c1SC2=C3

IC50 [1]: 0.43 nM
IC50 [2]: 197 nM
IC50 [3]: 178 nM
SMILES: COc1ncc2cc1NS(=O)(=O)c1cccc(c1)C(=O)NCCn1cc(cn1)-c1ncnc3c1SC2=C3C

IC50 [1]: 0.23 nM
IC50 [2]: 138 nM
IC50 [3]: 18.1 nM
Ki [4]: 0.25 nM
Ki (PI3K p110 beta/p85 alpha): 0.37 nM
Ki [5]: 0.08 nM
Ki [6]: 0.44 nM
IC50 [7]: 13.3 nM
IC50 [8]: 4.39 nM
AUC(0-t) [9]: 16600 ng·h/mL
AUC(0-t) [10]: 58200 ng·h/mL
half-life [11]: 3.66 h
half-life [12]: 23.4 h
Vd [13]: 0.31 L/kg
Tmax [14]: 0.25 h
bioavailability [15]: 35.1%
clearance [16]: 1 mL/min/kg
EC50 [17]: 34 nM
remaining at 0.5 h [18]: > 98%
remaining at 0.5 h [19]: 90%
remaining at 0.5 h [20]: 87%
IC50 (Cytochrome P450 2C9): 4610 nM
EC50 (PI3K/mTOR (Homo sapiens)): < 1 nM
SMILES: COc1ncc2cc1NS(=O)(=O)c1cccc(c1)C(=O)NCC1=CC=C(S1)c1ncnc3c1SC2=C3C
inhibition (INH) [21]: Not Active

IC50 [1]: 3.29 nM
IC50 [2]: 80.9 nM
IC50 [3]: > 10000 nM
SMILES: COc1ncc(-c2sc3c(-c4ccc(CNC=O)s4)ncnc3c2C)cc1NS(=O)(=O)c1ccccc1

IC50 [1]: 7.4 nM
IC50 [2]: > 10000 nM
IC50 [3]: 43.8 nM
SMILES: COc1ncc2cc1NS(=O)(=O)c1cccc(c1)C(=O)NCC1=C(C)C=C(S1)c1ncnc3c1SC2=C3

IC50 [1]: 6.91 nM
IC50 [2]: 5570 nM
IC50 [3]: 65.7 nM
SMILES: COc1ccc2cc1C(=O)NCC1=CC=C(S1)c1ncnc3c1SC(=C3)c1cnc(OC)c(c1)NS2(=O)=O

IC50 [1]: 0.13 nM
IC50 [2]: 74.5 nM
IC50 [3]: 22.3 nM
Ki [4]: 0.27 nM
Ki (PI3K p110 beta/p85 alpha): 0.31 nM
Ki [5]: 0.13 nM
Ki [6]: 0.17 nM
IC50 [7]: 8.04 nM
IC50 [8]: 5.75 nM
AUC(0-t) [22]: 11200 ng·h/mL
AUC(0-t) [23]: 99100 ng·h/mL
half-life [24]: 2.96 h
half-life [25]: 14.6 h
Vd [26]: 0.26 L/kg
Cmax [27]: 9370 ng/mL
Tmax [28]: 5 h
bioavailability [29]: 124%
clearance [30]: 1.05 mL/min/kg
EC50 [17]: 60 nM
remaining at 0.5 h [18]: > 98%
EC50 (PI3K/mTOR (Homo sapiens)): < 1 nM
SMILES: COc1ncc2cc1NS(=O)(=O)c1ccc(F)c(c1)C(=O)NCC1=CC=C(S1)c1ncnc3c1SC2=C3C
inhibition (INH) [21]: Not Active
